Data taken from ChEMBL document CHEMBL3745654, “N-Alkylated arylsulfonamides of (aryloxy)ethyl piperidines: 5-HT(7) receptor selectivity versus multireceptor profile” (Bioorg Med Chem, 2016).
pKi: −log10 of the molar value. The source made the active and inactive calls. The calls are words filed in the database; no cut-off is given here.

Key:
[1] = target: 5-hydroxytryptamine receptor 7 (Homo sapiens, UniProt P34969); test: Displacement of [3H]-5-CT from human 5-HT7B receptor expressed in HEK293 cells incubated for 1 hr; type: cell-based
Summary of the method: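 Membranes from HEK293 cells stably expressing human 5-HT7b receptor, with [3H]-5-CT (39.2 Ci/mmol). Buffer: 50 mM Tris-HCl, 4 mM MgCl2, pargyline, 0.1% ascorbate. Incubation 1 h at 37 °C, then rapid filtration and counting of filter radioactivity. Non-specific binding defined with 5-HT. Triplicates at 7–8 concentrations (10^-11 to 10^-4 M). Ki by Cheng–Prusoff.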

[2] = target: T1, 5-hydroxytryptamine receptor 1A (Homo sapiens, UniProt P08908); test: Displacement of [3H]-8-OH-DPAT from human 5-HT1A receptor expressed in HEK293 cells incubated for 1 hr; type: cell-based
T1 sequence (P08908 whole entry): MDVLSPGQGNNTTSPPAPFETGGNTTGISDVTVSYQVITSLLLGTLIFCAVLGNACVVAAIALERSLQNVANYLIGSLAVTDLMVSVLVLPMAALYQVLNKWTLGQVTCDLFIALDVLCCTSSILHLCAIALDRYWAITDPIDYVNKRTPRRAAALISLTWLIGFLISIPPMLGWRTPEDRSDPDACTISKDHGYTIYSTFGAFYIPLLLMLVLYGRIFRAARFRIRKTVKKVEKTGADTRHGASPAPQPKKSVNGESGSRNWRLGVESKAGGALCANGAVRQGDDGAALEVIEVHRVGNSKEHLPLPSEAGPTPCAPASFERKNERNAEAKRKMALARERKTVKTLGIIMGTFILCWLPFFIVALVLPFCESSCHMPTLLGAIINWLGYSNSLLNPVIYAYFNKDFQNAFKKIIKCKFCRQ
Summary of the method: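 Membranes from HEK293 cells stably expressing human 5-HT1A receptor, with [3H]-8-OH-DPAT (187 Ci/mmol). Buffer: 50 mM Tris-HCl, 0.1 mM EDTA, 4 mM MgCl2, pargyline, 0.1% ascorbate. Incubation 1 h at room temperature, then filtration. Non-specific binding defined with 5-HT. Triplicates at 7–8 concentrations. Ki by Cheng–Prusoff.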

[3] = target: 5-hydroxytryptamine receptor 2A (Homo sapiens, UniProt P28223); test: Displacement of [3H]-ketanserin from human 5-HT2A receptor expressed in HEK293 cells incubated for 1 hr; type: cell-based
Summary of the method: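 Membranes from HEK293 cells stably expressing human 5-HT2A receptor, with [3H]-ketanserin (66.9 Ci/mmol). Incubation 1 h at 37 °C, then rapid filtration and counting. Triplicates at 7–8 concentrations (10^-11 to 10^-4 M). Ki by Cheng–Prusoff; means of at least three experiments.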

D(2) dopamine receptor = D(2) dopamine receptor (Homo sapiens, UniProt P14416); test: Displacement of [3H]-Raclopride from human dopamine D2L receptor expressed in HEK293 cells incubated for 1 hr; type: cell-based
Summary of the method: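 Membranes from HEK293 cells stably expressing human D2L receptor, with [3H]-raclopride (74.4 Ci/mmol). Buffer: Tris-HCl, EDTA, MgCl2, 120 mM NaCl, 5 mM KCl, 1.5 mM CaCl2, ascorbate. Incubation 1 h at 37 °C, then filtration. Non-specific binding defined with (+)butaclamol. Triplicates at 7–8 concentrations (10^-11 to 10^-4 M). Ki by Cheng–Prusoff.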

Mus musculus [4] = test: Antidepressant-like activity in Swiss albino mouse assessed as reduction in immobility time at 10 mg/kg, ip dosed 30 mins before test measured after 6 mins by forced swim test; type: functional, organism-based
Summary of the method: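 Male Swiss albino mice (22–26 g), 7–12/group, used once; drug suspended in 1% aqueous Tween 80 just before use, given ip 30 min before test. Blind observer. 6-min swim in a glass cylinder (25 × 10 cm) with 10 cm of water at 23–25 °C. Immobility timed over the final 4 min. Data as mean ± SEM; one-way ANOVA, then Bonferroni vs vehicle.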

Mus musculus [5] = test: Toxicity in Swiss albino mouse assessed as effect on spontaneous locomotor activity at 10 mg/kg, ip dosed 30 mins before test measured after 2 to 6 mins; type: organism-based; details: in vivo
Summary of the method: (§1)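 Swiss albino mice given reference drug ip 30 min before testing (citalopram in water; SB-269970 suspended in 1% aqueous Tween 80). Ambulation counted from 2 to 6 min in individual cages by activity monitor.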

[6] = Intrinsic clearance in mouse liver microsomes at 20 uM at pH 7.4 incubated for 15 mins by UPLC/MS analysis in presence of NADPH; type: ADME; details: read-out: CLH
[7] = Half life in mouse liver microsomes at 20 uM at pH 7.4 incubated for 15 mins by UPLC/MS analysis in presence of NADPH; type: ADME
Summary of the method: (§2)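 Compound (20 µM) incubated with mouse liver microsomes (0.2 mg/ml) in 100 mM potassium phosphate, pH 7.4, 37 °C. Reaction started with NADPH-regenerating system; blank without NADPH run in parallel. Sampling at 5, 15, 30 and 60 min (some to 120 min), in duplicate. Levallorphan internal standard; UPLC/MS quantitation. t1/2 from ln % remaining vs time.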

[8] = Metabolic stability in mouse liver microsomes assessed as retention time of compound at 20 uM at pH 7.4 incubated for 15 mins by UPLC/MS analysis in presence of NADPH; type: ADME; details: pH 7.4, 0.25 h; summary of the method: as §2
[9] = Drug metabolism in mouse liver microsomes assessed as retention time of hydroxylated metabolite at 20 uM at pH 7.4 incubated for 15 mins by UPLC/MS analysis in presence of NADPH; type: ADME; details: pH 7.4, 0.25 h; summary of the method: as §2
Mus musculus [10] = test: Antidepressant-like activity in Swiss albino mouse assessed as reduction in immobility time at 1.25 mg/kg, ip dosed 30 mins before test measured after 6 mins by forced swim test; type: functional, organism-based
Summary of the method: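 Male Swiss albino mice (22–26 g), 7–12/group, used once; drug in distilled water, given ip 30 min before test. Observer blind to treatment. Mice swam 6 min in a glass cylinder (25 cm high, 10 cm diameter) holding 10 cm of water at 23–25 °C. Immobility (floating, only small head-keeping movements) was timed over the last 4 min. One-way ANOVA, then Bonferroni vs vehicle.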

Mus musculus [11] = test: Toxicity in Swiss albino mouse assessed as effect on spontaneous locomotor activity at 1.25 mg/kg, ip dosed 30 mins before test measured after 2 to 6 mins; type: organism-based; details: in vivo; summary of the method: as §1
[12] = Drug metabolism in mouse liver microsomes assessed as retention time of N-dealkylated metabolite at 20 uM at pH 7.4 incubated for 15 mins by UPLC/MS analysis in presence of NADPH; type: ADME; details: pH 7.4, 0.25 h; summary of the method: as §2

Sequence of 5-hydroxytryptamine receptor 2A (P28223 whole entry): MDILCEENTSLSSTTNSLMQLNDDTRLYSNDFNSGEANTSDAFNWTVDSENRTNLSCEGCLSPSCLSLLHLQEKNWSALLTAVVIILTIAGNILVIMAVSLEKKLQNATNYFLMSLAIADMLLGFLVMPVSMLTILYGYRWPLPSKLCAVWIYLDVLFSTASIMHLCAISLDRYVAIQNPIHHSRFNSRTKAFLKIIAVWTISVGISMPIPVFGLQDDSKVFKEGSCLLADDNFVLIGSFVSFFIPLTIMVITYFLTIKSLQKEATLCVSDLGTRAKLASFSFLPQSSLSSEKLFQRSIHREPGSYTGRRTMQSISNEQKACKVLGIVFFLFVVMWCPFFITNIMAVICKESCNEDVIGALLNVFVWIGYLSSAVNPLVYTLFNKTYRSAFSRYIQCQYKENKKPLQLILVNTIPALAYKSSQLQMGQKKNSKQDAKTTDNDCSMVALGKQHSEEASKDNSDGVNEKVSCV
Sequence of D(2) dopamine receptor (P14416 whole entry): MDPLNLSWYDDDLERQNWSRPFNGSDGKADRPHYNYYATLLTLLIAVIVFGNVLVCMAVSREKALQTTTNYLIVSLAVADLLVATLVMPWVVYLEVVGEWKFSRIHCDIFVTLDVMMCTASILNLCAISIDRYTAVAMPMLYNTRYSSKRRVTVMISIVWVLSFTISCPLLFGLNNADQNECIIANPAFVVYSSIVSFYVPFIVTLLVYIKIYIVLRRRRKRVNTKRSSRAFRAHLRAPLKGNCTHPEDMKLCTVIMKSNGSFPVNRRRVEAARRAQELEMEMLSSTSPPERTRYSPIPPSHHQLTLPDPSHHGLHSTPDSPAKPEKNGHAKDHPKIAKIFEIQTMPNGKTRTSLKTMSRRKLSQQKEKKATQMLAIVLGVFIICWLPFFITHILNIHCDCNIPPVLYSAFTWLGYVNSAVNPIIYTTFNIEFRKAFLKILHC
Sequence of 5-hydroxytryptamine receptor 7 (P34969 whole entry): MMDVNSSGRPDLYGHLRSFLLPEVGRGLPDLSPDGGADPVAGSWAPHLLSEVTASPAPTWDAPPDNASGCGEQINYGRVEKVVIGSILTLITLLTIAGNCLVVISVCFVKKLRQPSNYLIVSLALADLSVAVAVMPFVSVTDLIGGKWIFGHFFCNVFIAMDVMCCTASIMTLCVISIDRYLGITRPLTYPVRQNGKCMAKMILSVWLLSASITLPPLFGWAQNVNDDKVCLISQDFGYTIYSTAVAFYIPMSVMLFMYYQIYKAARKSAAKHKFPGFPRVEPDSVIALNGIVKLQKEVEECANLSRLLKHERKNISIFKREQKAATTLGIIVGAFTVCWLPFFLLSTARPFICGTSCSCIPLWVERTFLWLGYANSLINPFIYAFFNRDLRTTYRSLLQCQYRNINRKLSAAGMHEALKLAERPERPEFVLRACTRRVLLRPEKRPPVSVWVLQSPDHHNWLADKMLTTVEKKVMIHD

Row | Compound | pKi [1] | pKi [2] | pKi [3] | pKi (D(2) dopamine receptor) | further results
1 | CC(C)c1ccccc1OCCN1CCC(N(CC2CC2)S(=O)(=O)c2cccc(F)c2)CC1 | 7.25 | 6.80 | 6.37 | 7.82 | 
2 | CC1CCN(CC[C@H]2CCCN2S(=O)(=O)c2cccc(O)c2)CC1 |  |  |  |  | Activity (Mus musculus [4]): Active; Activity (Mus musculus [5]): Non-toxic
3 | Cn1cc(S(=O)(=O)NC2CCN(CCOc3ccccc3C(C)(C)C)CC2)cn1 |  |  |  |  | microsomal CLint at 20 µM [6]: > 200 µL/min/mg; half-life at 20 µM [7]: < 20 min; Retention_time [8]: 4.72 min; Retention_time [9]: 3.62 min
4 | CN(C1CCN(CCOc2ccccc2-c2ccccc2)CC1)S(=O)(=O)c1ccccc1 | 7.00 | 7.21 | 7.38 | 7.28 | 
5 | O=S(=O)(c1ccc(F)cc1)N(CC1CC1)C1CCN(CCOc2ccccc2-c2ccccc2)CC1 | 7.74 | 6.47 | 7.15 | 7.43 | 
6 | CN(C)CCCC1(c2ccc(F)cc2)OCc2cc(C#N)ccc21 (stereo not drawn) [CITALOPRAM] |  |  |  |  | Activity (Mus musculus [10]): Active; Activity (Mus musculus [11]): Non-toxic
7 | Cn1cc(S(=O)(=O)NC2CCN(CCOc3ccccc3-c3ccccc3)CC2)cn1 |  |  |  |  | Retention_time [12]: 3.85 min; microsomal CLint at 20 µM [6]: > 200 µL/min/mg; half-life at 20 µM [7]: < 20 min; Retention_time [8]: 4.45 min
8 | CC(C)c1ccccc1OCCN1CCC(N(CC2CC2)S(=O)(=O)c2ccc(F)cc2)CC1 | 7.55 | 6.60 | 6.38 | 7.70 | 
9 | CN(C1CCN(CCOc2ccccc2C(C)(C)C)CC1)S(=O)(=O)c1ccc(F)cc1 | 7.24 | 5.04 | 5.97 | 6.49 | 
10 | CC(C)c1ccccc1OCCN1CCC(N(CC2CC2)S(=O)(=O)c2cnn(C)c2)CC1 | 7.25 | 6.67 | 6.42 | 7.74 | 
11 | CC(C)c1ccccc1OCCN1CCC(N(C)S(=O)(=O)c2cnn(C)c2)CC1 | 8.00 | 6.46 | 6.92 | 7.34 | 
12 | CC(C)(C)c1ccccc1OCCN1CCC(N(CC2CC2)S(=O)(=O)c2ccc(F)cc2)CC1 | 7.28 | 4.85 | 5.88 | 6.80 | 
13 | CC(C)c1ccccc1OCCN1CCC(N(C)S(=O)(=O)c2ccc(F)cc2)CC1 | 7.89 | 6.74 | 6.42 | 7.30 | 
14 | CN(C1CCN(CCOc2ccccc2C(C)(C)C)CC1)S(=O)(=O)c1ccccc1 | 7.15 | 5.63 | 5.90 | 6.44 | 
15 | CN(C1CCN(CCOc2ccccc2-c2ccccc2)CC1)S(=O)(=O)c1ccc(F)cc1 | 8.30 | 7.52 | 7.16 | 7.27 | 
16 | CC(C)c1ccccc1OCCN1CCC(N(C)S(=O)(=O)c2ccccc2)CC1 | 8.05 | 6.85 | 6.58 | 7.22 | 
17 | CC(C)c1ccccc1OCCN1CCC(N(C)S(=O)(=O)c2cccc(F)c2)CC1 | 7.74 | 6.72 | 6.64 | 7.35 | 
18 | CN(C1CCN(CCOc2ccccc2C(C)(C)C)CC1)S(=O)(=O)c1cccc(F)c1 | 7.17 | 5.35 | 5.71 | 6.54 | 
